Assay results as given in publication PMC6500479 (Journal of controlled release : official journal of the …, 2019).
Bridges are numbered along the chain shown (N, C = ends). Where no end group is shown, it is not given here. FAM = carboxyfluorescein; Ahx = NCCCCCC(=O)O

What was measured:
macrophages = details: ref [22]; cited from earlier work
[1] = system: 4T1 mouse mammary carcinoma; experiment: In vivo homing to 4T1 orthotopic breast tumors; details: 5 min, 15 min or 1 h after IV injection, IF
Method in brief: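 4T1 tumors came from 1 × 10⁶ cells in 100 μL PBS injected into the mammary fat pad of female BALB/c mice. FAM-labelled test peptide was given IV, 100 μL of 1 mg/mL in PBS, and circulated 5 min, 15 min or 1 h before PBS perfusion. Fixed frozen sections were blocked in 1% BSA/0.1% Triton X-100 for 1 h at RT. Primaries (1:200) ran overnight at 4 °C, secondaries (1:200) 1 h at RT, with anti-CD31 for vessels. DAPI mounting, confocal imaging.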

[2] = system: bovine serum albumin (BSA); experiment: Binding to control protein BSA

Row | Substance | Inhibition of FAM-CRV binding to macrophages (macrophages) | Accumulation in tumors over time [1] | Binding to BSA [2]
1 | Biotinylated CRV: Biotinylated CRV (CRVLRSGSC; disulfide 1-9; also: biotin, position not given here) | inhibits the binding of FAM-CRV to macrophages |  | 
2 | GGSGGSKG ({FAM-Ahx}-GGSGGSKG-OH) [FAM-GGS] |  | little accumulation in tumors | neither peptide bound
